Reference: ChEMBL document CHEMBL5674882, “Benzolactam-related compounds promote apoptosis of HIV-infected human cells via protein kinase C-induced HIV latency reversal” (J Biol Chem, 2019)
Calls of active or inactive are those of the source. The rule behind the calls is not given here.

What was measured:
[1] = biological target: T1, Protein kinase C (PKC) (Homo sapiens) (UniProt O94806+P41743+P17252+P05129+Q05655+P05771+Q05513+Q02156+P24723+Q15139+Q04759); assay: Activation of PKC CD4+ T-cells purified from HIV-infected patient assessed as increase in transcription of HIV mRNA at 1 uM incubated for 24 hrs by qRT-PCR method; type: cell-based; conditions: CD4+ T cell, filed as activator
In short: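 CD4+ T-cells purified from PBMC of eight cART-treated HIV+ patients (cART ≥5 years, plasma viral load <20 copies/ml), plated at 2.5 × 10^6 cells/ml and treated 24 h. Total RNA extracted; HIV RNA quantified by qRT-PCR against a plasmid standard curve, normalized per ng input RNA, and expressed as fold over untreated cells. Medians of eight individuals; Mann-Whitney U test.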

[2] = Toxicity in human CD4+ T-cells assessed as elevation of supernatant cytokine concentrations of IL-2 incubated for 24 hrs in presence of JQ1 by bead-based immunoassay; conditions: cd4+ t cell
In short: (§1)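 Purified CD4+ T-cells from healthy donors treated 24 h with 1 μm drug, 1 μm JQ1, or the combination. IL-2, IL-5, IL-6, IL-13, TNFα and IFN-γ in supernatants measured by flow-cytometry bead-based Th1/Th2 immunoassay. Run in duplicate.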

[3] = biological target: T1, Protein kinase C (PKC) (Homo sapiens); assay: (§2) Activation of PKC in human ACH-2 cells infected with latent HIV-1 assessed as reversal of HIV-1 latency by measuring increase in p24 antigen level incubated for 48 hrs by chemiluminescent enzyme immunoassay; type: cell-based; conditions: ACH-2 cell line, filed as activator
Protein kinase C (PKC) [4] = assay: as §2; type: cell-based; conditions: ach-2 cell line
J-Lat 6.3 [5] = assay: Induction of apoptosis in human J-Lat 6.3 cells at 1 uM incubated for 48 hrs by propidium iodide/annexin-V staining based flow cytometry (reference value: 3.16%); type: functional
[6] = biological target: T1, Protein kinase C (PKC) (Homo sapiens); assay: Activation of PKC in human J-Lat 10.6 cells infected with latent HIV-1 assessed as reversal of HIV-1 latency by measuring increase of GFP-positive cells at 400 nM incubated for 24 hrs by flow cytometry; type: cell-based; conditions: filed as activator
[7] = Toxicity in human CD4+ T-cells assessed as elevation of supernatant cytokine concentrations of IFNgamma incubated for 24 hrs by bead-based immunoassay; conditions: cd4+ t cell; in short: as §1
[8] = Toxicity in human CD4+ T-cells assessed as elevation of supernatant cytokine concentrations of IL-13 incubated for 24 hrs in presence of JQ1 by bead-based immunoassay; conditions: cd4+ t cell; in short: as §1
[9] = Toxicity in human CD4+ T-cells assessed as elevation of supernatant cytokine concentrations of IL-5 incubated for 24 hrs in presence of JQ1 by bead-based immunoassay; conditions: cd4+ t cell; in short: as §1
U1 [10] = assay: Induction of apoptosis in human U1 cells at 1 uM incubated for 48 hrs by propidium iodide/annexin-V staining based flow cytometry; type: functional
[11] = biological target: T1, Protein kinase C (PKC) (Homo sapiens); assay: Synergistic activation of PKC in human U1 cells infected with latent HIV-1 assessed as reversal of HIV-1 latency by measuring increase in p24 antigen level at 50 nM incubated for 48 hrs in presence of 100 nM JQ1 by chemiluminescent enzyme immunoassay relative to compound alone; type: cell-based; conditions: filed as activator
In short: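 U1 cells at 5 × 10^5 cells/ml incubated 48 h with test agent alone or plus 100 nm JQ1. Supernatant p24 antigen quantified by automated immunoassay. Fold reactivation computed versus the same agent without JQ1. Mean ± S.D. of three independent experiments.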

[12] = biological target: T1, Protein kinase C (PKC) (Homo sapiens); assay: Activation of PKC in human J-Lat 10.6 cells infected with latent HIV-1 assessed as reversal of HIV-1 latency by measuring increase of GFP-positive cells at 100 to 400 nM in presence of 10 nM Panobinostat incubated for 24 hrs by flow cytometry; type: cell-based; conditions: filed as activator, dose 100-400 nM
[13] = biological target: T1, Protein kinase C (PKC) (Homo sapiens); assay: (§3) Activation of PKC in human U1 cells infected with latent HIV-1 assessed as reversal of HIV-1 latency by measuring increase in p24 antigen level incubated for 48 hrs by chemiluminescent enzyme immunoassay; type: cell-based; conditions: filed as activator
Protein kinase C (PKC) [14] = assay: as §3; type: cell-based
U-937 = assay: Induction of apoptosis in human U-937 cells assessed as caspase-3 activation at 1 uM incubated for 24 hrs by flow cytometry; type: functional
In short: (§4)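 Cells fixed in 1% paraformaldehyde, permeabilized, stained 30 min on ice with anti-active caspase-3 mAb, and analysed by flow cytometry. Three independent experiments.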

[15] = biological target: T1, Protein kinase C (PKC) (Homo sapiens); assay: Activation of PKC in human J-Lat 10.6 cells infected with latent HIV-1 assessed as reversal of HIV-1 latency by measuring increase of GFP-positive cells at 100 to 400 nM in presence of 1 uM SAHA incubated for 24 hrs by flow cytometry; type: cell-based; conditions: filed as activator, dose 100-400 nM
J-Lat 6.3 [16] = assay: Induction of apoptosis in human J-Lat 6.3 cells assessed as caspase-3 activation at 1 uM incubated for 24 hrs by flow cytometry; type: functional; in short: as §4
[17] = Toxicity in human CD4+ T-cells assessed as elevation of supernatant cytokine concentrations of IL-13 incubated for 24 hrs by bead-based immunoassay; conditions: cd4+ t cell; in short: as §1
[18] = biological target: T1, Protein kinase C (PKC) (Homo sapiens); assay: Activation of PKC in human J-Lat 6.3 cells infected with latent HIV-1 assessed as reversal of HIV-1 latency by measuring increase of GFP-positive cells at 10 uM in presence of PKC delta inhibitor Rottlerin incubated for 24 hrs by flow cytometry; type: cell-based
In short: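 J-Lat 6.3 cells pretreated 3 h with a PKC inhibitor: Gö 6983 1 µM, Gö 6976 1 µM, GF 109203X 1 µM, PKCθ/δ inhibitor 10 µM, or Rottlerin 1 µM. Then exposed to 10 µM compound for 24 h; GFP-positive cells counted by flow cytometry. Mean ± S.D.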

U1 [19] = assay: Induction of apoptosis in human U1 cells at 1 uM incubated for 48 hrs after pre-incubated for 2 hrs with 20 uM caspase inhibitor Q-VD-Oph by propidium iodide/annexin-V staining based flow cytometry relative to compound alone control; type: functional; design: scale not given: the % may be the effect or the level left
In short: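 ACH-2 or U1 cells pretreated 2 h with 20 µM pan-caspase inhibitor Q-VD-Oph, then exposed to 1 µM compound for 48 h. Annexin-V/PI staining by flow cytometry; apoptotic proportions compared with and without Q-VD-Oph. Mean ± S.D.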

[20] = Toxicity in human A3.01 cells assessed as reduction in cell viability after 48 hrs by WST8 assay; type: cell-based
In short: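 Parental, uninfected lines (A3.01 for ACH-2, U937 for U1) at 5 × 10^5 cells/ml cultured with or without drug. Viable cells read at 48 h (day 2) and expressed as % of untreated control. CC50 taken as the concentration lowering viability by 50%.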

[21] = biological target: T1, Protein kinase C (PKC) (Homo sapiens); assay: Synergistic activation of PKC in CD4+ T-cells purified from HIV-infected patient assessed as increase in transcription of HIV mRNA at 1 uM incubated for 24 hrs in presence of 1 uM JQ1 by qRT-PCR method; type: cell-based; conditions: CD4+ T cell, filed as activator
In short: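 CD4+ T-cells purified from PBMC of patients on cART for at least 5 years with plasma viral load <20 copies/ml. Cells plated at 2.5 × 10^6 cells/ml and treated 24 h, alone or with 1 μm JQ1. Intracellular HIV RNA measured by qRT-PCR against a plasmid standard curve, normalised per ng input RNA, relative to untreated cells. Synergy assessed by Bliss independence model.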

Structure (SMILES): CCCCCCCCCCc1ccc2c(c1)N(C)[C@@H](C(C)C)C(=O)N[C@H](CO)C2
- Activity [1]: Active
- Activity [2]: Non-Toxic
- Activity [3]: Dose-Dependent Effect
- EC50 (Protein kinase C (PKC) [4]): 0.025 µM
- Activity (J-Lat 6.3 [5]): 17%
- Activity [6]: 42.2%
- Activity [7]: Toxic
- Activity [8]: Non-Toxic
- Activity [9]: Non-Toxic
- Activity (U1 [10]): 28.4%
- fold change (FC) [11]: 4.5
- Activity [12]: Active
- Activity [13]: Dose-Dependent Effect
- EC50 (Protein kinase C (PKC) [14]): 0.034 µM
- Activity (U-937): 0.5%
- Activity [15]: Active
- Activity (J-Lat 6.3 [16]): 12.2%
- Activity [17]: Toxic
- Activity [18]: inactive
- Activity (U1 [19]): 20%
- CC50 at 48 h [20]: 21.1 µM
- fold change (FC) [21]: 13.2
